Experimental data as given in ChEMBL document CHEMBL1817625, “Synthesis of pheophorbide-a conjugates with anticancer drugs as potential cancer diagnostic and therapeutic agents” (Bioorg Med Chem, 2011).
Calls of active or inactive are those of the source. The rule behind the calls is not given here.

How the values were obtained:
HeLa [1] = assay: Cellular uptake in human HeLa cells at 10 uM after 48 hrs by confocal microscopic analysis; format: ADME, cell-based
Procedure, shortened: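 HeLa cells were seeded in slide dishes in RPMI 1640 overnight. They were then exposed to 10 µM compound in complete medium for 48 h under 95% air/5% CO2 and washed three times with PBS. Confocal imaging used 440 nm excitation, collecting 575–600 nm emission (doxorubicin channel) and 655–755 nm emission (pheophorbide-a channel).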

AT84 = assay: Cytotoxicity against mouse AT84 cells assessed as inhibition of cell growth at 10 uM after 3 days by SRB assay; format: functional, cell-based
Procedure, shortened: (§1)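 Cells were grown in RPMI 1640 with 10% FBS and antibiotic–antimycotic at 37 °C, 5% CO2, and trypsin/EDTA-detached. They were seeded at 50,000 cells/mL and exposed to 10 µM compound for 3 days. For SRB staining, cells were fixed cold for 1 h, stained 1 h at room temperature, washed with 1% acetic acid and solubilized in 10 mM Tris. A515 was read; means of four duplicates were expressed as % of solvent-treated control.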

MCF7 = assay: Cytotoxicity against human MCF7 cells assessed as inhibition of cell growth at 10 uM after 3 days by SRB assay; format: functional, cell-based
Procedure, shortened: (§2)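 Cells were kept at 37 °C in 5% CO2, HeLa in DMEM and MCF7 in RPMI 1640, each with 10% FBS. They were seeded at 50,000 cells/mL in 96-well plates, exposed to 10 µM compound for 3 days, then fixed in the cold for 1 h. Staining was SRB for 1 h at room temperature with 1% acetic acid washes. Bound dye was released in 10 mM Tris and read at 515 nm. Values are means of four duplicated samples, as a percentage of solvent-treated control.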

HeLa [2] = assay: Cytotoxicity against human HeLa cells assessed as inhibition of cell growth at 10 uM after 3 days by SRB assay; format: functional, cell-based; procedure, shortened: as §2
U-87MG ATCC = assay: Cytotoxicity against human U87MG cells assessed as inhibition of cell growth at 10 uM after 3 days by SRB assay; format: functional, cell-based; procedure, shortened: as §1
KB = assay: Cytotoxicity against human KB cells assessed as inhibition of cell growth at 10 uM after 3 days by SRB assay; format: functional, cell-based; procedure, shortened: as §1
YD-10B = assay: Cytotoxicity against human YD-10B cells assessed as inhibition of cell growth at 10 uM after 3 days by SRB assay; format: functional, cell-based
Procedure, shortened: (§3)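 Cultures were kept in DMEM with 10% FBS and antibiotic–antimycotic at 37 °C, 5% CO2, and detached with trypsin/EDTA. Cells were plated at 50,000 cells/mL and treated with 10 µM compound for 3 days. SRB staining: 1 h cold fixation, 1 h room-temperature stain, 1% acetic acid washes, 10 mM Tris release. A515 was read; the mean of four duplicates was given as % of solvent-treated control.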

A549 = assay: Cytotoxicity against human A549 cells assessed as inhibition of cell growth at 10 uM after 3 days by SRB assay; format: functional, cell-based; procedure, shortened: as §3
HepG2 = assay: Cytotoxicity against human HepG2 cells assessed as inhibition of cell growth at 10 uM after 3 days by SRB assay; format: functional, cell-based; procedure, shortened: as §3
SK-OV-3 = assay: Cytotoxicity against human SKOV3 cells assessed as inhibition of cell growth at 10 uM after 3 days by SRB assay; format: functional, cell-based; procedure, shortened: as §1
HCT-116 = assay: Cytotoxicity against human HCT116 cells assessed as inhibition of cell growth at 10 uM after 3 days by SRB assay; format: functional, cell-based; procedure, shortened: as §1
PC-3 = assay: Cytotoxicity against human PC3 cells assessed as inhibition of cell growth at 10 uM after 3 days by SRB assay; format: functional, cell-based; procedure, shortened: as §1

Row | SMILES | Drug uptake (HeLa [1]) | growth inhibition (GI) (AT84) | growth inhibition (GI) (MCF7) | growth inhibition (GI) (HeLa [2]) | growth inhibition (GI) (U-87MG ATCC) | growth inhibition (GI) (KB) | growth inhibition (GI) (YD-10B) | growth inhibition (GI) (A549) | growth inhibition (GI) (HepG2) | growth inhibition (GI) (SK-OV-3) | growth inhibition (GI) (HCT-116) | growth inhibition (GI) (PC-3)
1 | C=Cc1c(C)c2cc3nc(c4c5[nH]c(cc6nc(cc1[nH]2)C(C)=C6CC)c(C)c5C(=O)[C@@H]4C(=O)OC)[C@@H](CCC(=O)O)[C@@H]3C [PHEOPHORBIDE A] | Active | – | – | – | – | – | – | – | – | – | – | –
2 | C=Cc1c(C)c2cc3nc(c4c5[nH]c(cc6nc(cc1[nH]2)C(C)=C6CC)c(C)c5C(=O)[C@@H]4C(=O)OC)[C@@H](CCC(=O)Oc1ccccc1/C=C/C(=O)N[C@@H]1C[C@@H](O[C@H]2C[C@](O)(C(=O)CO)Cc4c(O)c5c(c(O)c42)C(=O)c2c(OC)cccc2C5=O)O[C@H](C)[C@@H]1O)[C@@H]3C | Active | Active | Active | Active | Active | Active | Active | Active | Active | Active | Active | Active
3 | C=Cc1c(C)c2cc3nc(c4c5[nH]c(cc6nc(cc1[nH]2)C(C)=C6CC)c(C)c5C(=O)[C@@H]4C(=O)OC)[C@@H](CCC(=O)Nc1ccc(COC(=O)N[C@@H]2C[C@@H](O[C@H]4C[C@](O)(C(=O)CO)Cc5c(O)c6c(c(O)c54)C(=O)c4c(OC)cccc4C6=O)O[C@H](C)[C@@H]2O)cc1)[C@@H]3C | Active | Active | Active | Active | Active | Active | Active | Active | Active | Active | Active | Active
4 | C=Cc1c(C)c2cc3nc(c4c5[nH]c(cc6nc(cc1[nH]2)C(C)=C6CC)c(C)c5C(=O)[C@@H]4C(=O)OC)[C@@H](CCC(=O)O[C@@H](C(=O)O[C@H]1C[C@@]2(O)[C@@H](OC(=O)c4ccccc4)[C@@H]4[C@]5(OC(C)=O)CO[C@@H]5C[C@H](O)[C@@]4(C)C(=O)[C@H](OC(C)=O)C(=C1C)C2(C)C)[C@@H](NC(=O)c1ccccc1)c1ccccc1)[C@@H]3C | – | – | Active | Active | – | Active | Active | – | – | – | – | –
5 | COc1cccc2c1C(=O)c1c(O)c3c(c(O)c1C2=O)C[C@@](O)(C(=O)CO)C[C@@H]3O[C@H]1C[C@H](N)[C@H](O)[C@H](C)O1 [DOXORUBICIN] | Active | – | – | – | – | – | – | – | – | – | – | –
6 | C=Cc1c(C)c2cc3nc(c4c5[nH]c(cc6nc(cc1[nH]2)C(C)=C6CC)c(C)c5C(=O)[C@@H]4C(=O)OC)[C@@H](CCC(=O)N[C@@H]1C[C@@H](O[C@H]2C[C@](O)(C(=O)CO)Cc4c(O)c5c(c(O)c42)C(=O)c2c(OC)cccc2C5=O)O[C@H](C)[C@@H]1O)[C@@H]3C | Active | Active | Active | Active | Active | – | – | – | – | – | – | –
